The source made the active and inactive calls. The calls are words filed in the database; no cut-off is given here.
Experiments:
[1] = test system: Hepatitis C virus; test: Antiviral activity against EGFP-fused HCV JFH-1 harboring K78E/E2-G451R/NS3-M260K/NS5A-T462I mutation infected in human Huh7.5.1 cells assessed as combination index after 2 days in presence of sofosbuvir by qRT-PCR analysis; assay type: functional, Hepacivirus hominis
Summary of the method: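 In HCVcc-infected Huh7.5.1 cells (1×10^4/well, overnight, 37 °C), compound was given at various concentrations alone or with the named approved antiviral. After 2 days HCV RNA was quantified by qRT-PCR to derive the combination index.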

[2] = test system: Hepatitis C virus; test: Antiviral activity against HCV JFH-1 pseudotyped viral particle infected in HEK293T cells cotransfected with pCDN3.1-JFH1-cE1E2 plasmid encoding envelope with full length JFH1 and pNL4-3R-E-luciferase construct by luciferase reporter gene assay; assay type: functional, organism-based, Hepacivirus hominis; details: JFH-1, HEK-293T
Summary of the method: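 HCVpp came from HEK293T co-transfected with the JFH1 E1E2 plasmid and pNL4-3R-E-luciferase. Supernatant was harvested at 48 h, filtered and luciferase-standardised for input. Virus was mixed with serially diluted compound (top 30 or 6 μM) and added to cells. Luminescence was read; EC50 is 50% signal reduction.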

[3] = test system: Hepatitis C virus; test: Antiviral activity against EGFP-fused HCV JFH-1 harboring K78E/E2-G451R/NS3-M260K/NS5A-T462I mutation infected in human Huh7.5.1 cells assessed as reduction in viral RNA level after 2 days in presence of boceprevir by qRT-PCR analysis; assay type: functional, organism-based; details: Hepacivirus hominis
Summary of the method: (§1)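 Huh7.5.1 cells at 1×10^4/well, grown overnight at 37 °C. HCVcc was mixed with serially diluted compound (top 30 or 6 μM), given alone or with the named drug, and added to the cells. Viral RNA was read by qRT-PCR after 2 days. EC50 is the concentration giving 50% RNA reduction.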

[4] = test system: Hepatitis C virus; test: Antiviral activity against EGFP-fused HCV JFH-1 harboring K78E/E2-G451R/NS3-M260K/NS5A-T462I mutation infected in human Huh7.5.1 cells assessed as reduction in viral RNA level after 2 days in presence of cyclosporin A by qRT-PCR analysis; assay type: functional, organism-based; details: Hepacivirus hominis; summary of the method: as §1
[5] = Selectivity index, ratio of CC50 for MDCK cells to EC50 for Gaussia tagged A/PR/08/34(H1N1) virus infected in MDCK cells; assay type: toxicity, cell-based; details: dog, read-out: Ratio CC50/EC50
Summary of the method: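 MDCK cells seeded at 1×10^5/well overnight, infected with A/PR/08/34(H1N1)-Gaussia luciferase at MOI 0.1, then given 0.05–20 µM compound immediately. Virus read by luminescence or qRT-PCR at 24 hpi; EC50 at 50% signal reduction. CC50 by WST-1 (OD450/OD630) after 48 h of serially diluted compound.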

[6] = Selectivity index, ratio of CC50 for human RD cells to EC50 for EV71(FY)-Luc infected in human RD cells; assay type: toxicity, cell-based; details: read-out: Ratio CC50/EC50
Summary of the method: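 RD cells seeded at 1×10^4/well and cultured overnight, then infected with EV71(FY)-Luc at MOI 1 and treated with compound straight away. EC50 is the 50% drop in luminescence or RNA. CC50 comes from a 48 h serial-dilution exposure at 1×10^4 cells/well, read by WST-1 (OD450/OD630).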

[7] = Cytotoxicity against HEK293T cells infected with HIV pseudotyped virions assessed as decrease in cell viability after 48 hrs by WST1 assay; assay type: cell-based, HEK-293T; details: human
Summary of the method: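 Cells seeded at 1 × 10^4 per well and cultured overnight at 37 °C, then incubated 48 h with serially diluted compounds. Viability read with WST-1 reagent as absorbance at OD450/OD630.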

[8] = test system: Hepatitis C virus; test: Antiviral activity against EGFP-fused HCV JFH-1 harboring K78E/E2-G451R/NS3-M260K/NS5A-T462I mutation infected in human Huh7.5.1 cells assessed as reduction in viral RNA level after 2 days in presence of sofosbuvir by qRT-PCR analysis; assay type: functional, organism-based; details: Hepacivirus hominis; summary of the method: as §1
[9] = test system: Hepatitis C virus; test: (§2) Antiviral activity against GFP-fused HCV JFH-1 harboring K78E/E2-G451R/NS3-M260K/NS5A-T462I mutant infected in human Huh7.5.1 cells assessed as reduction in viral infection preincubated for 2 hrs followed by viral infection and measured after 48 hrs by epifluorescence microscopic analysis; assay type: functional, organism-based; details: Hepacivirus hominis
Summary of the method: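 Huh7.5.1 cells at 3×10^4/well, cultured overnight at 37 °C in 5% CO2, were pretreated 2 h with compound over 0.0004–0.05 μM. Cells were then infected with HCV-GFP at MOI 1, and GFP expression was imaged by epifluorescence microscopy at 48 hpi.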

[10] = test system: Huh7.5.1; test: Antiviral activity against EGFP-fused HCV JFH-1 harboring K78E/E2-G451R/NS3-M260K/NS5A-T462I mutant infected in human Huh7.5.1 cells assessed as inhibition of viral entry at 0.01 uM preincubated for 2 hrs at 4 degC followed by virus/compound mixture wash-out and subsequent compound addition and measured up to 10 hrs at 37 degC; assay type: functional, cell-based
Summary of the method: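 Time-of-addition: Huh7.5.1 cells were bound with HCVcc at 4 °C for 2 h. Unbound virus was removed, cells were shifted to 37 °C (T = 0), and compound was added at different time points afterwards. Anti-CD81 antibody served as the entry-inhibitor control.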

[11] = Selectivity index, ratio of CC50 for human Huh7.5.1 cells to EC50 for EGFP-fused HCV JFH-1 harboring K78E/E2-G451R/NS3-M260K/NS5A-T462I mutant infected in human Huh7.5.1 cells; assay type: toxicity, cell-based; details: read-out: Ratio CC50/EC50
[12] = Selectivity index, ratio of CC50 for human Huh7.5.1 cells to EC50 for ZIKV infected in human Huh7.5.1 cells; assay type: toxicity, cell-based; details: read-out: Ratio CC50/EC50
Summary of the method: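 SI from two assays. Antiviral: Huh7.5.1 cells infected with DENV II or ZIKV at MOI 0.1; viral RNA measured by qRT-PCR after 3 days; EC50 taken at 50% RNA reduction. Cytotoxicity: cells seeded at 1×10^4/well, given serially diluted compound for 48 h, then WST-1 absorbance (OD450/OD630) read for CC50.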

[13] = Selectivity index, ratio of CC50 for African green monkey Vero cells to EC50 for CHIKV infected in African green monkey Vero cells; assay type: toxicity; details: read-out: Ratio CC50/EC50
[14] = test system: Hepatitis C virus; test: Antiviral activity against HCV infected in human Huh7.5.1 cells assessed as decrease in viral infection in presence of uridine; assay type: functional, organism-based, Hepacivirus hominis; details: Huh-7.5.1
Summary of the method: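 HCV antiviral EC50 in Huh7.5.1 cells was measured with 0.5 mM uridine supplemented, and compared with the EC50 obtained without uridine.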

[15] = test system: Hepatitis C virus; test: as §2, with “viral infection at 10 uM preincubated for” for “viral infection preincubated for”, “microscopic analysis relative to control” for “microscopic analysis”; assay type: functional, Hepacivirus hominis; set-up: scale not given: the % may be the effect or the level left
Summary of the method: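 Primary screen at 10 μM. Huh7.5.1 cells were pretreated 2 h, then infected with GFP-HCV (MOI 1). GFP intensity was checked by fluorescence microscopy at 48 h. Hits needed over 50% fluorescence decay before dose-response retesting.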

[16] = Cytotoxicity against MDCK cells infected with Gaussia tagged Influenza A virus (A/Puerto Rico/8/34(H1N1)) measured after 48 hrs by WST1 assay; assay type: cell-based, Canis lupus familiaris; details: dog
Summary of the method: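 Cells at 1×10^4/well, cultured overnight at 37 °C, were incubated 48 h with serially diluted compound. Viability was read by WST-1 absorbance (OD450/OD630).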

With CCN(CC)c1ccc(Oc2ccc(-c3[nH]c4cccc(F)c4c(=O)c3C)cc2F)cc1 the CI [1] was greater than 50, the EC50 [2] was greater than 50000 nM and the Activity [3] was “Dose-dependent effect”. For the same molecule, the Activity [4] was “Dose-dependent effect”, the selectivity ratio [5] was greater than 10 and the selectivity ratio [6] was greater than 625. The CC50 at 48 h [7] was greater than 1250 nM, the Activity [8] was “Dose-dependent effect” and the Activity [9] was “Dose-dependent effect”. The inhibition [10] was “Active”, the selectivity ratio [11] was greater than 416 and the selectivity ratio [12] was greater than 125. The selectivity ratio [13] was greater than 10, the EC50 [14] was 2800 nM and the Activity [15] was greater than 50%. It also gave a CC50 at 48 h [16] greater than 2500 nM.

— ChEMBL document CHEMBL4334439, “Discovery, Optimization, and Target Identification of Novel Potent Broad-Spectrum Antiviral Inhibitors” (J Med Chem, 2019)
